The results in this text go back to ChEMBL document CHEMBL5247671, “Design and Synthesis of Pyrazole-Based Macrocyclic Kinase Inhibitors Targeting BMPR2” (ACS Med Chem Lett, 2023).

Experiment [1] deals with T1, Bone morphogenetic protein receptor type-2 (Homo sapiens, UniProt Q13873).
T1 sequence (Q13873 whole entry): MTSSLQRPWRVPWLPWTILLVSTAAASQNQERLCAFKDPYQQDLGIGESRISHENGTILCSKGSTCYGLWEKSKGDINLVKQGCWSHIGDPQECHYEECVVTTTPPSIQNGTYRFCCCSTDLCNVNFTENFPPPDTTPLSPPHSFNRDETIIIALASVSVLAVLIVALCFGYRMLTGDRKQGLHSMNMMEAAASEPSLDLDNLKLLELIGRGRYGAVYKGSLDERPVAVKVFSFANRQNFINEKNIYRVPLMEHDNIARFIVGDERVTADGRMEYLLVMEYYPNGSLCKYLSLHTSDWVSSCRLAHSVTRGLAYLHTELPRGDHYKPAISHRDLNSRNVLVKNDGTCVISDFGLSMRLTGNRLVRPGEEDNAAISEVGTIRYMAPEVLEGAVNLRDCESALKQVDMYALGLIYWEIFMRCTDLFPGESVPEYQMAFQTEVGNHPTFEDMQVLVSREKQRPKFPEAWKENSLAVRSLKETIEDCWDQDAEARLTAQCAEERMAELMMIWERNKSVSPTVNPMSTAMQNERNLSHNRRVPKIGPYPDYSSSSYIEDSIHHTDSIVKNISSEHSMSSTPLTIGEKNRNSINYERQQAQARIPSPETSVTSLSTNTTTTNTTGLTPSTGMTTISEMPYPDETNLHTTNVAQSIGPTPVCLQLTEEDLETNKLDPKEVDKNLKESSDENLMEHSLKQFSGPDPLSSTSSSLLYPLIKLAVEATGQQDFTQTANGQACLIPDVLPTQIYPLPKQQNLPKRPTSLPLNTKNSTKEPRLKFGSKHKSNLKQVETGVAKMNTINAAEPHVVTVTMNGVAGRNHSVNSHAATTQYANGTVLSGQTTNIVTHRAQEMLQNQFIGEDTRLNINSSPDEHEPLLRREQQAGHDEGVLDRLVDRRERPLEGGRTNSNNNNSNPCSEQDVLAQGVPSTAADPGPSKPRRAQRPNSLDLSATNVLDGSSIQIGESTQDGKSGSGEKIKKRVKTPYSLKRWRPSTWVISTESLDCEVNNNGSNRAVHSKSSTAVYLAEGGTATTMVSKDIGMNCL
The experiment can be described thus: Inhibition of BMPR2 (174 to end residues) (unknown origin) using MBP as substrate incubated for 60 mins in presence of ATP by ADP Glo assay. In short, it runs like this: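 Enzymatic inhibition of the BMPR2 kinase was read out by ADP-Glo detection of ADP formed, and IC50 values were derived from concentration–response data.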
A general note: ADP-Glo turns the ADP formed in a reaction into a luminescent signal.

In experiment [2] the target is Mitogen-activated protein kinase 8 (Homo sapiens) (UniProt P45983). The experiment can be described thus: Inhibition of JNK1 (unknown origin) assessed as residual activity at 1 uM by Kinomescan assay relative to staurosporine.
For experiment [3], the target named is T2, Tyrosine-protein kinase Mer (Homo sapiens) (UniProt Q12866).
T2 sequence (whole entry): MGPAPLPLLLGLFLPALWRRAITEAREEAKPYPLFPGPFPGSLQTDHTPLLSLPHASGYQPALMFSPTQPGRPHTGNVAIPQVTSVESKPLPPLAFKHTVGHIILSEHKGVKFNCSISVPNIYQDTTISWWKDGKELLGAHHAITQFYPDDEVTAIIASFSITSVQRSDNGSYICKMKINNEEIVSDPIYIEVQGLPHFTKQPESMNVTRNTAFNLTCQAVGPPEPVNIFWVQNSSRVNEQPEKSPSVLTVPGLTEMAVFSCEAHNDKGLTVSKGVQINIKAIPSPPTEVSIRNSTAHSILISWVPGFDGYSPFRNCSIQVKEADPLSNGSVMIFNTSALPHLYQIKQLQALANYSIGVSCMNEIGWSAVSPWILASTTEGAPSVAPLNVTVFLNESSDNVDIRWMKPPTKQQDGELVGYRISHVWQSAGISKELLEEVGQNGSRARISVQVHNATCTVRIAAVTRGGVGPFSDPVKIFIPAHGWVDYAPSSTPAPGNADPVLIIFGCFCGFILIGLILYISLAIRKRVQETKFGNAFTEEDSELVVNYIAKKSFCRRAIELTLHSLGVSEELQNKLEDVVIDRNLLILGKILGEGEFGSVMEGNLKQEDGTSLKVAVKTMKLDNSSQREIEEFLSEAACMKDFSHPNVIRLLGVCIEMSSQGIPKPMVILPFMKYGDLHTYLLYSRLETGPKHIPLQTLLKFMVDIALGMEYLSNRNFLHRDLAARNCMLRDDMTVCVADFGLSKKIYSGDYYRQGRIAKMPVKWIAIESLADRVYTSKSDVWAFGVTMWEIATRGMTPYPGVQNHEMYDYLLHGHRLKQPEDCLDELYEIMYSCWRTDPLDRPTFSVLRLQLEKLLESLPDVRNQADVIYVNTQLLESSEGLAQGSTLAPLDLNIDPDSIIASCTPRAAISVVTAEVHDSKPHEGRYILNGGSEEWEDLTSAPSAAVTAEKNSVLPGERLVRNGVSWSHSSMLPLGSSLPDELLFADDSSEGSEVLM
Nature of the experiment: Binding affinity to recombinant MERTK (unknown origin) assessed as change in melting temperature at 10 uM by DSF assay. The procedure, abridged:
(§1)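 Differential scanning fluorimetry on an in-house panel of 90 recombinant kinases. Stabilization is read as the shift in melting temperature (ΔTm) relative to ligand-free protein. Staurosporine served as the positive control, and binding was also compared against its ΔTm.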

Experiment [4] addresses T2, Tyrosine-protein kinase Mer (Homo sapiens). Nature of the experiment: Inhibition of recombinant MERTK (unknown origin) at 10 uM by DSF assay relative to staurosporine. In short, it runs like this:
as §1
For orientation: DSF heats the sample and reads unfolding from a dye or from intrinsic fluorescence.

Sequence of Mitogen-activated protein kinase 8 (Homo sapiens) (P45983 whole entry): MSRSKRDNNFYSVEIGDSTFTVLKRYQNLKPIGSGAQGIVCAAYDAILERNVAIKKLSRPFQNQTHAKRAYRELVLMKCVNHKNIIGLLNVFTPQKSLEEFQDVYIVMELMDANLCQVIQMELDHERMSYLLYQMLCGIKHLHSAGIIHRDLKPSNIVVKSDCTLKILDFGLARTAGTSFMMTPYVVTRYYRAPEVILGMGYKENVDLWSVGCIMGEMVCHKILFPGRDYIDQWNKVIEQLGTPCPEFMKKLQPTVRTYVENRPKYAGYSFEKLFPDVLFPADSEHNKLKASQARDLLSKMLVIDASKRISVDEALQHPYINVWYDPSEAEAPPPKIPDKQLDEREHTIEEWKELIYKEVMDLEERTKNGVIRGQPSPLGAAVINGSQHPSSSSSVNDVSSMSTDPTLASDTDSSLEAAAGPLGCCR

Broadly, the IC50 is the concentration that inhibits the measured activity by half. Broadly, the ΔTm is the shift of the melting midpoint relative to a reference. What is called inhibition is the share of the control response that was lost under treatment. With `O=C1NCCc2ccc(cc2)Nc2nccc(n2)Nc2cc1[nH]n2`, in experiment [1], the IC50 was 506 nM. For the same molecule, the Activity in experiment [2] came out at 27%. Also, the ΔTm in experiment [3] was determined as 3.2 °C. In experiment [4], the inhibition came out at 48%.
